Experimental data published in PMC8182972 (Journal of medicinal chemistry, 2011).
In brackets after ≈: the same amount, converted by molar mass. Several values for one entry are separate records, joined by “and”; a condition that tells them apart may be missing. Identical values can stand only once. Entries after “also recorded” stand apart in the source; their conditions may differ. One block for each compound: values may come before it.

Columns and labels:
ALS patients = settings: cited from earlier work
primary cortical neurons = assay: Primary cortical neuron cell protection assay; type: cell-based, rat; settings: MG132 100 nM; active = viability restored ≥ 5 SD from MG132 controls
[1] = system: PC12 cells expressing mutant G93A SOD1; type: cell-based; settings: for EC50: PC12 cells expressing mutant G93A SOD1, MG132 100 nM, Calcein-AM viability
[2] = In vitro microsomal stability, mouse; type: in vitro ADME; settings: 5 μM, 37 °C; for CL’int: 1 h, with NADPH; for CL’int NADPH-free: absence of NADPH
[3] = In vitro microsomal stability, human; type: in vitro ADME; settings: 37 °C; for CLint scaled at 1 h, 5 µM: human, microsomes
[4] = Metabolite profiling of 1; type: in vitro ADME; settings: rat liver microsomes, 5 μM, in the presence of NADPH, LC/MS/MS
In short: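 Test compound and its [15N2]-labelled analog (5 μM) were incubated in duplicate with or without rat liver microsomes, in the presence and absence of NADPH. Aliquots were taken at 0, 10, 20, 40 and 60 min. Protein was precipitated with acetonitrile containing internal standard, and supernatants were analysed by LC/MS/MS for new peaks absent from no-microsome, no-compound and no-NADPH controls.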

HEK293 = assay: Screen in other cell types: HEK293; type: cell-based
Caco-2 monolayer cells = assay: Caco-2 permeability; type: in vitro ADME; settings: for Ratio (B→A / A→B): Caco-2 efflux ratio
[5] = Mouse in vivo steady-state level and blood-brain barrier penetration; design: species or system mice
In short: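 B6SJL mice received a 300 mg/kg bolus i.p. injection of test compound. Blood and brain were collected at 0, 1, 3, 6, 12 and 24 h, flash-frozen in liquid nitrogen and stored at -80 °C. Samples were quantified by mass spectrometry with ESI ionization in MRM mode.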

CYP2C19 = CYP2C19 (Homo sapiens, UniProt P33261); assay: CYP inhibition in human liver microsomes; type: biochemical
Sequence of CYP2C19 (P33261 whole entry): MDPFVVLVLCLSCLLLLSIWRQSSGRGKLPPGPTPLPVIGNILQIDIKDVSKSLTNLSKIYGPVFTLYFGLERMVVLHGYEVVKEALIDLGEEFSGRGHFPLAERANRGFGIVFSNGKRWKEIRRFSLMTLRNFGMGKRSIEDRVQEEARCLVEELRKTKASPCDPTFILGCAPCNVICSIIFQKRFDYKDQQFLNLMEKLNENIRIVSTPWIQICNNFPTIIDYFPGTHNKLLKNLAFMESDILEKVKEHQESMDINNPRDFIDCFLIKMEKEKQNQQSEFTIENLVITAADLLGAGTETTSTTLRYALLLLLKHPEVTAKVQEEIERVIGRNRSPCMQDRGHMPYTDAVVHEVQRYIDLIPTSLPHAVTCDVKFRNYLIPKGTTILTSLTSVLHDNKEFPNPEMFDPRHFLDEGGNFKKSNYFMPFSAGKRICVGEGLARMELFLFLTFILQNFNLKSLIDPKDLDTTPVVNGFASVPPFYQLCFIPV
In short: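 Reversible CYP inhibition was measured in human liver microsomes across CYP1A2, 2C9, 2C19, 2D6 and 3A4. Each isozyme used a single probe substrate, except CYP3A4, which used both testosterone and midazolam. IC50 values were derived from this. Work was done by a contract partner.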

Aqueous solubility = type: physicochemical; settings: for Maximum Solubility: 1% DMSO in PBS
[6] = system: 68 in vitro enzyme and receptor assays; assay: LeadProfilingScreen; type: binding; settings: 10 μM, in duplicate
In short: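 Test compound was screened at 10 μM in duplicate against a commercial panel of 68 enzyme and receptor assays. The panel covers common adverse CNS, cardiovascular, pulmonary and […] liabilities.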

HeLa = assay: Screen in other cell types: HeLa; type: cell-based
SHSY-5Y = assay: Screen in other cell types: SHSY-5Y; type: cell-based
In vivo rat PK profiling = assay: In vivo rat PK profiling; design: species or system Sprague-Dawley rats; settings: SD rats
In short: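 Sprague-Dawley rats received a single 1 mg/kg bolus of test compound, i.v. or orally. Plasma profiling gave AUC last, AUC/dose, T1/2, clearance, Vss, Cmax, Tmax and oral bioavailability (%F). Work was done by a contract partner.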

[7] = B6SJL, mouse, plasma, ip, 300 mg/kg

Compound: Nc1nc2ccc(OC(F)(F)F)cc2s1 [riluzole]
- extension of patient lives (ALS patients): 2–3 months

Compound: O=c1cc(CSc2c(Cl)cccc2Cl)[nH][nH]1 [Compound 2]
- activity in primary cortical neuron cell protection assay (primary cortical neurons): active

Compound: 5-(4-Chloro-2,5-dimethylphenylsulfonyl)-1H-pyrazol-3(2H)-one [Compound 8]
- EC50 [1]: 1470 nM

Compound: 5-(4-Chloro-2,5-dimethylphenylsulfinyl)-1H-pyrazol-3(2H)-one [Compound 5]
- EC50 [1]: 2880 nM

- CL’int [2]: 24.5 mL/min/kg
- CL’int NADPH-free [2]: 6.1 mL/min/kg
- CLint scaled at 1 h, 5 µM ([3]; CL’int, 1 h, with NADPH): 15.3 mL/min/kg
Compound: O=c1cc(COc2ccc(Cl)cc2)[nH][nH]1 [Compound 9, 5-((4-Chlorophenoxy)methyl)-1H-pyrazol-3(2H)-one]

- microsomal metabolite identified [4]: sulfoxide
Compound: O=c1cc(CSc2ccc(Cl)cc2)[nH][nH]1 [Compound 1]

- Ratio (B→A / A→B) (Caco-2 monolayer cells): 0.2–0.6
- concentration at 0 h [5, 7]: 0 ng/mL
- concentration at 3 h [5, 7]: 88800 ng/mL and 88.8 µM
- concentration at 6 h [5, 7]: 90000 ng/mL and 90 µM
- concentration at 12 h [5, 7]: 64400 ng/mL and 64.4 µM
- concentration at 24 h [5, 7]: 1700 ng/mL and 1.7 µM
- time of plasma peak ([5]; mice, i.p.): 3 to 6 h
- IC50 (CYP2C19): > 50000 nM
- solubility at 45 min (Aqueous solubility; PBS with 1% DMSO): 250 µM (≈ 64.8 µg/mL)
- solubility at 16 h (Aqueous solubility; PBS with 1% DMSO): 250 µM (≈ 64.8 µg/mL)
- CL’int [2]: 64 mL/min/kg
- CL’int NADPH-free [2]: 21 mL/min/kg
- CLint scaled at 1 h, 5 µM ([3]; CL’int NADPH-free, absence of NADPH): 13 mL/min/kg
- AUC/Dose (In vivo rat PK profiling; 1 mg/kg i.v. single bolus): 184 ng × h/mL/dose
- AUC/Dose (In vivo rat PK profiling; 1 mg/kg p.o. single bolus): 50 ng × h/mL/dose
Compound: O=c1cc(COc2cc(Cl)cc(Cl)c2)[nH][nH]1 [Compound 13, 5-((3,5-Dichlorophenoxy)methyl)-1H-pyrazol-3(2H)-one]
- activity in HEK293 cells (HEK293): active
- activity in the 68 assays of LeadProfilingScreen [6]: No significant activity; also recorded: no significant binding
- activity in primary cortical neuron cell protection assay (primary cortical neurons): active
- activity in HeLa cells (HeLa): active
- activity in SHSY-5Y cells (SHSY-5Y): active

Compound: 5-(3,5-Dichlorophenylsulfonyl)-1H-pyrazol-3(2H)-one [Compound 7]
- Papp (A→B) (Caco-2 monolayer cells; Caco-2): 27.0 10^−6 cm/s
- Papp (B→A) (Caco-2 monolayer cells; Caco-2): 4.4 10^−6 cm/s
- Ratio (B→A / A→B) (Caco-2 monolayer cells): 0.2
- EC50 [1]: 1410 nM
- Maximum Solubility (Aqueous solubility; 45 min): ≥500 µM
- Maximum Solubility (Aqueous solubility; 16 h): ≥500 µM
- activity in primary cortical neuron cell protection assay (primary cortical neurons): active
- CL’int [2]: 15.3 mL/min/kg
- CL’int ([3]; 5 μM, 1 h, with NADPH): 4.5 mL/min/kg
- CL’int NADPH-free ([3]; 5 μM, absence of NADPH): 1.3 mL/min/kg

Compound: 5-(4-Chlorophenylsulfonyl)-1H-pyrazol-3(2H)-one [Compound 6]
- EC50 [1]: 4700 nM

Compound: 5-(4-Chlorophenylsulfinyl)-1H-pyrazol-3(2H)-one [Compound 4]
- maximum viability in the cytotoxicity protection assay [1]: ~ 35%
- EC50 [1]: > 32000 nM
